Source: PubChem (several laboratories)
Compounds with a hit are over-represented: about 3.8% of the library has one in this group of screens.
NPY-Y1 antag – NPY-Y1 receptor antagonists, primary screen, cell-based | actives 1% (n = 200,000) | HEK293-CNG Y1 cells, membrane potential fluorescence; NPY at EC95, then isoproterenol | inhibition, % at 3.6 µM | Neuropeptide Y receptor type 1 (Homo sapiens), P25929;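 active = inhibition above the campaign mean inhibition of all tested compounds plus 3 SD, cut at about 20% in these data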;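 note: 0% = DMSO wells given NPY plus isoproterenol and 100% = isoproterenol alone without NPY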
Target sequence (P25929 whole entry, looked up): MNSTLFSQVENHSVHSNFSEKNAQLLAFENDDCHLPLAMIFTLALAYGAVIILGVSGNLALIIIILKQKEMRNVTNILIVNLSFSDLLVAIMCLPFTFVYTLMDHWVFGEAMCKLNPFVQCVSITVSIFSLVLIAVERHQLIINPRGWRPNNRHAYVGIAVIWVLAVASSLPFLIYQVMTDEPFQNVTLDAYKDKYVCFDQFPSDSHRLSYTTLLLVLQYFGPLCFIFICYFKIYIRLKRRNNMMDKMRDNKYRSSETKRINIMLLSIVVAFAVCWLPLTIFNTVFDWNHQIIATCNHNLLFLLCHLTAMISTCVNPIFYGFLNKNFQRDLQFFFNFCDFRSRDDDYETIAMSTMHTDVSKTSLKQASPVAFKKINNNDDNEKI
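Assay system: HEK293 Y1/CNG channel cell line; Doses: single compound dose of 3.6 µM, 0.4% DMSO; Timing: dye 3 h, compound 60 min room temperature, stimulation 45 min; Technique: Membrane-potential fluorescent dye readout; Measure: % inhibition of NPY effect.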
RAM inhibit – inhibitors of the yeast RAM network, primary screen, dse1pr::URA3 reporter, 5-FOA selection | S. cerevisiae dse1pr::URA3 reporter, 5-FOA growth OD615, 2 d; analog-sensitive cbk1-as2 kinase mutant strain | inhibition, % at 50 µM | actives 1.8% (n = 190,000) | AID 868, 2007;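 active = inhibition above a set limit, 3 SD over mean compound inhibition, cut at about 8.4% in these data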;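 note: 0% = DMSO-only wells with no growth and 100% = 10 µM 1-NA-PP1 full growth; inhibition rescues growth on 5-FOA so higher OD means more RAM inhibition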
NPY-Y1 PAM-ag – NPY-Y1 receptor potentiators or agonists, primary screen, cell-based; activation, % at 3.6 µM; AID 1304, 2008; Neuropeptide Y receptor type 1 (Homo sapiens), P25929; actives 0.37% (n = 220,000); NPY-Y1 expressing cells, potentiator/agonist activation; in the data active = activation above about 33%, passing the limit was not always enough;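 note: cells stimulated with NPY at EC10 then isoproterenol at EC100; 0% = low agonist plus stimulus and 100% = saturating agonist plus stimulus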
INS promoter inh – inhibitors of insulin promoter-driven GFP, primary screen, imaging, TRM-6 cells, eGFP reporter, cell count. reporter expression induced with tamoxifen. inhibition, % at 2 µM. actives 0.9% (n = 130,000);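 active = inhibition above the mean plus 3 SD, with well images judged a real hit on visual review, cut at about 60% in these data, passing the limit was not always enough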
NPY2 pot ag – NPY-Y2 potentiators or agonists, primary screen, cell-based. AID 1359, 2008. cells expressing NPY-Y2, potentiator/agonist read-out. actives 0.45% (n = 220,000). activation, % at 3.6 µM; in the data active = activation above about 27%;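 note: cells stimulated with NPY near EC25 plus isoproterenol at EC100; 0% = vehicle plus submaximal agonist and 100% = vehicle plus saturating agonist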
NPY-Y2 antag – NPY-Y2 receptor antagonists, primary screen, cell-based | NPY-Y2 expressing cells, antagonist mode | inhibition, % at 2.7 µM | actives 0.99% (n = 140,000); in the data active = inhibition above about 17%;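 note: 0% = vehicle with agonist challenge and 100% = reference antagonist with challenge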
* marks the source's active call; other numbers are inactive results; . = not tested or not shown.

SMILES | NPY-Y1 antag | RAM inhibit | NPY-Y1 PAM-ag | INS promoter inh | NPY2 pot ag | NPY-Y2 antag
CCCOc1cc(N(CC)CC)ccc1/C=C(/C#N)c1nc2ccc(C)cc2[nH]1 | 2 | 4 | 25 | . | 27 | 2
C=CCn1c(=O)c(C(=O)NCCc2ccccc2)c(O)c2ccccc21 | 6 | 10* | -9 | -52 | -4 | 8
C=CCN(c1ccccc1)S(=O)(=O)c1cccc(C(=O)Oc2ccc3c(C)cc(=O)oc3c2)c1 | 0 | 5 | 7 | -26 | -3 | 5
Cc1ccc2cc(CN(CCN3CCCC3)C(=O)Nc3ccccc3)c(=O)[nH]c2c1C | 15 | 1 | -32 | 27 | -31 | 6
Cc1ccccc1NC(=O)c1cc([N+](=O)[O-])ccc1NCCN1C(=O)CCC1=O | 1 | 8 | 11 | . | -8 | .
O=S1(=O)C=CC(c2ccccc2)C1 (centres undefined) | . | . | -5 | . | -1 | .
CCC(COC(=O)Nc1ccccc1)NC(=O)OC(C)C (centres undefined) | 3 | 1 | 2 | . | 6 | .
Cc1ccc(-c2ccc(S(=O)(=O)NCC3CCCO3)cc2)cc1 (centres undefined) | -2 | 1 | -10 | . | 1 | .
O=C1C(Nc2ccc(O)cc2)=C/C(=N/S(=O)(=O)c2cccs2)c2ccccc21 | -21 | 11* | 70* | . | 68* | .
CC1Cc2ccccc2N1C(=O)C12CCC(C)(C(=O)C1)C2(C)C (centres undefined) | 1 | 3 | -9 | 95* | 2 | 4
CN1C(=O)/C(=C2\SC(=S)N(CCCCCC(=O)O)C2=O)c2ccccc21 | . | . | 1 | . | -1 | .
Cc1cc(S(=O)(=O)N2CCN(c3ccccc3C)CC2)ccc1F | 8 | 6 | -22 | -13 | -12 | 13
O=C(CCC(NC(=O)OCc1ccccc1)C(=O)OCc1ccccc1)NCC(=O)OCc1ccccc1 (centres undefined) | 2 | 8.8* | 5 | . | -9 | 2
COc1ccc(-c2nc(C#N)c(N3CCC(C(N)=O)CC3)o2)cc1OC | 4 | 2 | -22 | 75* | 5 | 0
COc1cccc(C2=NN(C(=O)c3cccs3)C(O)(C(F)(F)F)C2)c1 (centres undefined) | 8 | 0 | -29 | -7 | -22 | .
Cn1c(C(O)c2ccc3c(c2)OCO3)nc2ccccc21 (centres undefined) | -1 | 3 | 5 | 77* | 7 | 0
COc1nc(Nc2ccc([N+](=O)[O-])cc2)nc(NC2CCCCC2)n1 | 2 | 0 | -14 | 36 | 6 | .
COCCn1c(SCC(=O)N2CCc3ccccc3C2)nc2cc(Cl)ccc2c1=O | -3 | 1 | -3 | 15 | 4 | 8
COc1ccc(Cc2[nH]n3c(=O)c(Cl)c(C)nc3c2-c2ccccc2)cc1 | -7 | 11* | 18 | 12 | 6 | .
CCNC(=O)c1ccc(C23CC4CC(CC(C4)C2)C3)o1 | -6 | 1 | 8 | . | 5 | .
COc1ccc(CNC(=O)CN(Cc2ccc(Cl)cc2)S(=O)(=O)c2ccccc2)cc1 | 2 | 8.6* | 5 | -55 | 4 | 8
O=C(NC12CC3CC(CC(C3)C1)C2)c1ccc(=O)oc1 | -3 | 8.7* | -8 | . | -5 | 1
CCSc1nnc(NC(=O)NC(C)(C(F)(F)F)C(F)(F)F)s1 | -2 | 0 | 1 | 31 | 11 | 1
COc1ccccc1N(C(=O)c1snc(C(N)=O)c1N)C(C(=O)NC1CCCC1)c1ccco1 (centres undefined) | 27* | 2 | -24 | 33 | -16 | 20*
CCn1c(=O)cc(SCC(=O)NCCCN2CCN(c3ccccc3F)CC2)c2ccccc21 | 5 | 0 | -32 | . | -13 | 10
SMILES | NPY-Y1 antag | RAM inhibit | NPY-Y1 PAM-ag | INS promoter inh | NPY2 pot ag | NPY-Y2 antag
CC(OC(=O)c1ccc2c(c1)C(=O)N(Cc1ccncc1)C2=O)C(=O)Nc1cccc(Cl)c1Cl (centres undefined) | -11 | 1 | 114* | . | 103* | 4
CC(c1ccccc1)N(NC(=O)C(O)(c1ccccc1)c1ccccc1)C(=O)c1ccccc1 (centres undefined) | 22* | 4 | 3 | -162 | 3 | 31*
CCOC(=O)c1c(NC(=O)CSc2nc3ccccc3s2)sc(C)c1C | 20 | 11* | -67 | -50 | -34 | 14
CC(C)(C)c1ccc(C(=O)c2c[nH]c(C(=O)O)c2)cc1 | -1 | 0 | -13 | . | -3 | .
Cc1ccccc1NC(=O)/C(=C/c1ccccc1)c1ccccc1 | 21* | 5 | 0 | 26 | -12 | 18*
Cc1cc([N+](=O)[O-])nn1CCCC(=O)Nc1cc(Oc2ccccc2)cc([N+](=O)[O-])c1 | -3 | 10* | 8 | 7 | 2 | -1
Cc1c(C(=O)OCCOc2ccc(Br)cc2)sc(=S)n1C | 12 | 11* | -43 | . | -16 | .
CCCc1cc(NCc2ccccn2)n2c(nc3ccccc32)c1C#N | 2 | 11* | 1 | 0 | -2 | .
Cn1c(=NC(=O)c2ccccc2[N+](=O)[O-])sc2cc(S(C)(=O)=O)ccc21 | -5 | 2 | 3 | 4 | 3 | -1
Cc1cc(C(=O)CSc2ccc(F)cc2)cc(C)c1OC(=S)N(C)C | -4 | 8.8* | 3 | 19 | 17 | -3
CC(=O)Nc1ccc(S(=O)(=O)N2CCN(c3nc(NC4CCCC4)c4ccccc4n3)CC2)cc1 | 13 | 0 | -1 | -38 | 32* | 9
COCCCn1c(=N)c(C(=O)NC2CCCCC2)cc2c(=O)n3ccccc3nc21 | 15 | -1 | -11 | -29 | 14 | 20*
CC(C1CC1)N(Cc1ccccc1)C(=S)Nc1ccccc1Cl (centres undefined) | -2 | 8.6* | -6 | . | 9 | .
CCCCN(C)c1c(N2CCC(C(=O)OCC)CC2)c(=O)c1=O | . | . | 17 | . | 13 | .
O=C(NC1CCCC1)C1CCCN(S(=O)(=O)c2cccc3cccnc23)C1 (centres undefined) | 3 | 8.7* | -22 | . | 7 | 0
O=C(CCc1nc(-c2ccccc2)c(-c2ccccc2)o1)OCc1ccc(Cl)cc1 | 17 | 1 | -34 | -17 | -17 | 13
Cn1cc(NC(=O)OCc2ccc(Cl)cc2)c(C(F)(F)F)n1 | -3 | 5 | 1 | -24 | 2 | .
CCOC(=O)c1c(C)[nH]c(C(=O)Cn2nnc(-c3ccccc3)n2)c1C | 1 | 8.9* | -13 | 4 | 12 | 5
Cc1cccc(Oc2nc(CN3CCOCC3)nc3sc4c(c23)CCCC4)c1 | 20* | 0 | -22 | 36 | -3 | 29*
Cc1ccc2oc(=O)c3cc(C(=O)NCc4ccco4)sc3c2c1 | 22* | 4 | 4 | . | 1 | 45*
O=[N+]([O-])c1cc(Cl)cc(C2=NCCN2)c1 | 2 | 2 | -1 | 79* | 7 | 2
Cc1cc(C)cc(NC(=S)NCc2ccc3c(c2)OCO3)c1 | 30* | . | -78 | 2 | -52 | 14
O=C1/C(=C/c2cccs2)Cc2ccccc21 | -1 | 1 | 13 | . | 9 | 6
COc1ccc(CN(C(=O)c2nsc(Cl)c2Cl)C(C(=O)NC2CCCC2)c2ccc(OC)cc2)cc1 (centres undefined) | 33* | 3 | -36 | . | -17 | 23*
COCC(=O)N(Cc1cc2cc(OC)ccc2[nH]c1=O)c1ccc(C)cc1 | 4 | 1 | 13 | 31 | 13 | 1
